Data from ChEMBL document CHEMBL2040765, “Synthesis and anticancer activity of a series of norcantharidin analogues” (2012).

Legend:
Assay type in all cases: functional
DU-145 = assay: Growth inhibition of human DU145 cells after 72 hrs y MTT assay; details: DU-145, 72 h
Procedure, shortened: (§1)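 Cells kept in DMEM with 10% FBS, 10 mM sodium bicarbonate, penicillin, streptomycin and 4 mM glutamine at 37 °C under 5% CO2. Log-phase cells were plated in duplicate at 2500–4000 cells/well. After 24 h, compound in medium was added; analogue stocks were 40 mM in DMSO. Growth was read after 72 h by MTT absorbance at 540 nm in dose-response testing.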

[1] = Growth inhibition of human SJ-G2 cells after 72 hrs y MTT assay; details: SJ-G2, 72 h; procedure, shortened: as §1
[2] = Growth inhibition of human BE(2)-C cells after 72 hrs y MTT assay; procedure, shortened: as §1
SW480 = assay: Growth inhibition of human SW480 cells after 72 hrs y MTT assay; details: SW480, 72 h; procedure, shortened: as §1
A2780 = assay: Growth inhibition of human A2780 cells after 72 hrs y MTT assay; details: A2780, 72 h; procedure, shortened: as §1
A-431 = assay: Growth inhibition of human A431 cells after 72 hrs y MTT assay; details: A-431, 72 h; procedure, shortened: as §1
MCF7 = assay: Growth inhibition of human MCF7 cells after 72 hrs y MTT assay; details: MCF7, 72 h; procedure, shortened: as §1
HT-29 = assay: Growth inhibition of human HT-29 cells after 72 hrs y MTT assay; details: HT-29, 72 h; procedure, shortened: as §1
NCI-H460 = assay: Growth inhibition of human H460 cells after 72 hrs y MTT assay; details: NCI-H460, 72 h; procedure, shortened: as §1

Compound | GI50 (DU-145) [µM] | GI50 [1] [µM] | GI50 [2] [µM] | GI50 (SW480) [µM] | GI50 (A2780) [µM] | GI50 (A-431) [µM] | GI50 (MCF7) [µM] | GI50 (HT-29) [µM] | GI50 (NCI-H460) [µM]
O=C1O[C@H](OCCCOP(=O)(OCC(Cl)(Cl)Cl)OCC(Cl)(Cl)Cl)[C@@H]2[C@H]1[C@H]1CC[C@@H]2O1 | > 100 | 41 | > 100 | > 100 | 81 | > 100 | 89 | 37 | > 100
CC(C)O[C@H]1OC(=O)[C@H]2[C@@H]1[C@@H]1CC[C@H]2O1 | > 100 | 21 | 44 | 94 | > 100 | > 100 | > 100 | 19 | > 100
CC(C)(C)O[C@H]1OC(=O)[C@H]2[C@@H]1[C@@H]1CC[C@H]2O1 | > 100 | 48 | > 100 | > 100 | > 100 | > 100 | > 100 | 52 | > 100
O=C1O[C@H](OC2CCCCC2)[C@@H]2[C@H]1[C@H]1CC[C@@H]2O1 | > 100 | 41 | > 100 | > 100 | > 100 | > 100 | > 100 | 45 | > 100
CCCCOC1OC(=O)[C@H]2[C@@H]1[C@@H]1CC[C@H]2O1 (single isomer, unassigned) | > 100 | 32 | 93 | > 100 | > 100 | > 100 | > 100 | 50 | > 100
CCO[C@H]1OC(=O)[C@H]2[C@@H]1[C@@H]1CC[C@H]2O1 | > 100 | 49 | > 100 | > 100 | > 100 | > 100 | > 100 | 77 | > 100
C#CCCCCO[C@H]1OC(=O)[C@H]2[C@@H]1[C@@H]1CC[C@H]2O1 | > 100 | 55 | > 100 | > 100 | > 100 | > 100 | > 100 | 51 | > 100
O=C1O[C@H](OCCCOP(=O)(Oc2ccccc2)Oc2ccccc2)[C@@H]2[C@H]1[C@H]1CC[C@@H]2O1 | > 100 | 40 | > 100 | > 100 | > 100 | > 100 | > 100 | 40 | > 100
CCCCCCCCO[C@H]1OC(=O)[C@H]2[C@@H]1[C@@H]1CC[C@H]2O1 | 86 | 45 | 51 | 49 | 28 | 72 | 36 | 40 | > 100
C=CCO[C@@H]1OC(=O)[C@H]2[C@@H]1[C@@H]1CC[C@H]2O1 | > 100 | – | > 100 | > 100 | > 100 | > 100 | > 100 | – | > 100
CCCCCCO[C@@H]1OC(=O)[C@H]2[C@@H]1[C@@H]1CC[C@H]2O1 | > 100 | – | > 100 | > 100 | > 100 | > 100 | > 100 | – | > 100
O=C1O[C@H](OCCCOP(=O)(O)O)[C@@H]2[C@H]1[C@H]1CC[C@@H]2O1 | 65 | 57 | 67 | 65 | 33 | 52 | 45 | 42 | –
C=CCO[C@H]1OC(=O)[C@H]2[C@@H]1[C@@H]1CC[C@H]2O1 | > 100 | – | – | – | – | > 100 | > 100 | – | > 100
